{
  "source": "ChEMBL document CHEMBL1142061",
  "about": "“The 6-fluoro-8-methoxy quinolone gatifloxacin down-regulates interleukin-8 production in prostate cell line PC-3” (Antimicrob Agents Chemother, 2007)",
  "key": {"PC-3 [1]": {"tested_on": "PC-3", "experiment": "Decrease in IL8 secretion in human PC3 cells at 4 ug/ml", "assay_type": "functional", "set-up": "scale not given: the % may be the effect or the level left", "method_in_brief": "(§1)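 PC-3 cells seeded 2 × 10^5/well, grown 24 h, washed with PBS and switched to serum-free RPMI 1640. GFLX added (0.1 N NaOH vehicle control) and cells incubated 24 h without stimulus. IL-8 in medium quantified by ELISA; means ± SD of three experiments.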"}, "PC-3 [2]": {"tested_on": "PC-3", "experiment": "Decrease in IL8 secretion in human PC3 cells", "assay_type": "functional, cell-based", "method_in_brief": "as §1"}, "PC-3 [3]": {"tested_on": "PC-3", "experiment": "Suppression of PMA-stimulated IL8 secretion in human PC3 cells", "assay_type": "functional", "method_in_brief": "(§2)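 Cells seeded, transfected 24 h later, given GFLX 16 μg/ml 24 h after transfection. Then serum-free medium with fresh GFLX plus stimulus: PGN 1 μg/ml, M. hominis membrane fraction 0.1 μg/ml or […] for 6 h; TNF-α 10 ng/ml for 2 h. IL-8 in supernatant by ELISA; means ± SD, three experiments.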"}, "PC-3 [4]": {"tested_on": "PC-3", "experiment": "Reduction of peptidoglycan-stimulated IL8 secretion in human PC3 cells", "assay_type": "functional", "set-up": "scale not given: the % may be the effect or the level left", "method_in_brief": "as §2"}, "PC-3 [5]": {"tested_on": "PC-3", "experiment": "Suppression of 1 ng/ml LPS-stimulated IL8 secretion in human PC3 cells", "assay_type": "functional"}, "PC-3 [6]": {"tested_on": "PC-3", "experiment": "Suppression of 0.1 ng/ml LPS-stimulated IL8 secretion in human PC3 cells", "assay_type": "functional"}, "PC-3 [7]": {"tested_on": "PC-3", "experiment": "Suppression of TNF alpha-stimulated IL8 secretion in human PC3 cells at 16 ug/ml added 60 mins after stimulation", "assay_type": "functional, cell-based", "method_in_brief": "(§3)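 PC-3 cells seeded 2 × 10^5/well and grown 24 h. GFLX 16 μg/ml added together with TNF-α (0, 5, 10, 25 ng/ml), or 30 or 60 min after it. Total TNF-α exposure 120 min. Secreted IL-8 measured by ELISA; means ± SD of three experiments.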"}, "PC-3 [8]": {"tested_on": "PC-3", "experiment": "Suppression of TNF alpha-stimulated IL8 promoter activity in human PC3 cells", "assay_type": "functional, cell-based", "method_in_brief": "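PC-3 cells transfected with IL-8 promoter (−1481 to +44 bp) in pGL3-Basic plus pRL-TK. 24 h later, GFLX at 0, 2, 4 or 16 μg/ml for 24 h. Serum-free medium with same GFLX and TNF-α 10 ng/ml for 2 h. Dual luciferase read-out; means ± SD, three experiments.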"}, "PC-3 [9]": {"tested_on": "PC-3", "experiment": "Cytotoxicity against human PC3 cells at 16 ug/ml relative to control", "assay_type": "cell-based", "method_in_brief": "(§4)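 PC-3 cells seeded 5 × 10^4/well, grown 24 h, then exposed to GFLX (from 2 mg/ml stock in 0.1 N NaOH; equal NaOH as control) for 48 h. Viability read with a modified MTT method (cell counting kit 8), expressed as % of untreated controls; mean ± SD, n = 3.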"}, "PC-3 [10]": {"tested_on": "PC-3", "experiment": "Reduction of Mycoplasma hominis-stimulated IL8 secretion in human PC3 cells", "assay_type": "functional", "set-up": "scale not given: the % may be the effect or the level left", "method_in_brief": "as §2"}, "[11]": {"experiment": "Decrease in IL8 secretion in human prostatic myofibroblast cells at 16 ug/ml", "assay_type": "functional", "set-up": "scale not given: the % may be the effect or the level left"}, "PC-3 [12]": {"tested_on": "PC-3", "experiment": "Suppression of TNF alpha-stimulated IL8 mutant promoter activity in human PC3 cells at 16 ug/ml by dual luciferase reporter assay"}, "[13]": {"experiment": "Decrease in IL8 secretion in human prostatic myofibroblast cells at 4 ug/ml", "assay_type": "functional", "set-up": "scale not given: the % may be the effect or the level left"}, "PC-3 [14]": {"tested_on": "PC-3", "experiment": "Suppression IL8 secretion in human PC3 cells at 16 ug/ml added simultaneously with TNF alpha", "assay_type": "functional", "method_in_brief": "as §3"}, "PC-3 [15]": {"tested_on": "PC-3", "experiment": "Decrease in IL8 secretion in human PC3 cells at 16 ug/ml", "assay_type": "functional", "set-up": "scale not given: the % may be the effect or the level left", "method_in_brief": "as §1"}, "PC-3 [16]": {"tested_on": "PC-3", "experiment": "Suppression of TNF alpha-stimulated IL8 D-240 mutant promoter activity in human PC3 cells at 16 ug/ml dual luciferase reporter assay", "assay_type": "functional, cell-based", "method_in_brief": "(§5)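 PC-3 cells seeded 4 × 10^4/well and transfected with an IL-8 5′-deletion luciferase construct plus pRL-TK. 24 h later, GFLX 16 μg/ml for 24 h. Then serum-free medium, fresh GFLX and TNF-α 10 ng/ml for 2 h. Promoter activity by dual luciferase assay; means ± SD of three experiments.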"}, "PC-3 [17]": {"tested_on": "PC-3", "experiment": "Suppression of TNF alpha-stimulated IL8 D-188 mutant promoter activity in human PC3 cells at 16 ug/ml dual luciferase reporter assay", "assay_type": "functional, cell-based", "method_in_brief": "as §5"}, "PC-3 [18]": {"tested_on": "PC-3", "experiment": "Inhibition of TNF alpha-induced NF kappaB activation in human PC3 cells at 16 ug/ml", "assay_type": "functional, cell-based", "method_in_brief": "(§6)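 Cells transiently transfected (FuGENE 6) with NF-κB firefly luciferase reporter plus pRL-TK Renilla control. After 24 h, GFLX 16 μg/ml for 24 h, then serum-free medium with GFLX again. Stimulation: PGN 1 μg/ml or M. hominis membrane fraction 0.1 μg/ml for 6 h, TNF-α 10 ng/ml for 2 h. Dual luciferase read-out; three experiments.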"}, "PC-3 [19]": {"tested_on": "PC-3", "experiment": "Cytotoxicity against human PC3 cells at 2 ug/ml relative to control", "assay_type": "cell-based", "method_in_brief": "as §4"}, "PC-3 [20]": {"tested_on": "PC-3", "experiment": "Cytotoxicity against human PC3 cells at 4 ug/ml relative to control", "assay_type": "cell-based", "method_in_brief": "as §4"}, "PC-3 [21]": {"tested_on": "PC-3", "experiment": "Suppression of TNF alpha-stimulated IL8 secretion in human PC3 cells", "assay_type": "functional, cell-based", "method_in_brief": "as §2"}, "PC-3 [22]": {"tested_on": "PC-3", "experiment": "Suppression of TNF alpha-stimulated IL8 secretion in human PC3 cells at 16 ug/ml added 30 mins after stimulation", "assay_type": "functional", "conditions": "PC-3, 0.5 h", "method_in_brief": "as §3"}, "PC-3 [23]": {"tested_on": "PC-3", "experiment": "Inhibition of peptidoglycan-induced NF kappaB activation in human PC3 cells at 16 ug/ml", "assay_type": "functional, cell-based", "method_in_brief": "as §6"}, "PC-3 [24]": {"tested_on": "PC-3", "experiment": "Inhibition of Mycoplasma hominis-induced NF kappaB activation in human PC3 cells at 16 ug/ml", "assay_type": "functional, cell-based", "method_in_brief": "as §6"}, "PC-3 [25]": {"tested_on": "PC-3", "experiment": "Inhibition of TNF alpha-stimulated IL8 mRNA expression in human PC3 cells at 16 ug/ml after 48 hrs", "assay_type": "functional, cell-based", "method_in_brief": "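PC-3 cells seeded 4 × 10^5 per 35-mm dish, grown 24 h, then GFLX 16 μg/ml for 48 h with medium and drug refreshed every 24 h. Cells moved to serum-free RPMI with GFLX and given TNF-α 10 ng/ml for 4 h. TRIzol RNA, oligo(dT) RT, 23-cycle PCR for IL-8 and β-actin. Densitometric IL-8/β-actin band ratio.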"}, "PC-3 [26]": {"tested_on": "PC-3", "experiment": "Suppression of TNF alpha-stimulated IL8 D-170 mutant promoter activity in human PC3 cells at 16 ug/ml dual luciferase reporter assay", "assay_type": "functional, cell-based", "method_in_brief": "as §5"}},
  "note": "Activity calls are given as the source filed them. The rule behind the calls is not given here.",
  "data": [
    {"smiles": "COc1c(N2CCNC(C)C2)c(F)cc2c(=O)c(C(=O)O)cn(C3CC3)c12", "note": "(stereo unspecified) [GATIFLOXACIN]", "values": [
      {"measurement": "Activity", "setting": "PC-3 [1]", "value": 22, "unit": "%"},
      {"measurement": "Activity", "setting": "PC-3 [2]", "value": "Dose-dependent effect"},
      {"measurement": "Activity", "setting": "PC-3 [3]", "value": 34, "unit": "%"},
      {"measurement": "Activity", "setting": "PC-3 [4]", "value": 42, "unit": "%"},
      {"measurement": "Activity", "setting": "PC-3 [5]", "value": 16, "unit": "%"},
      {"measurement": "Activity", "setting": "PC-3 [6]", "value": 19, "unit": "%"},
      {"measurement": "Activity", "setting": "PC-3 [7]", "value": "Active"},
      {"measurement": "Activity", "setting": "PC-3 [8]", "value": "Active"},
      {"measurement": "Activity", "setting": "PC-3 [9]", "value": 96.6, "unit": "%"},
      {"measurement": "Activity", "setting": "PC-3 [10]", "value": 52, "unit": "%"},
      {"measurement": "Activity", "setting": "[11]", "value": 50, "unit": "%"},
      {"measurement": "Activity", "setting": "PC-3 [12]", "value": "Active"},
      {"measurement": "Activity", "setting": "[13]", "value": 19, "unit": "%"},
      {"measurement": "Activity", "setting": "PC-3 [14]", "value": 37, "unit": "%"},
      {"measurement": "Activity", "setting": "PC-3 [15]", "value": 38, "unit": "%"},
      {"measurement": "Activity", "setting": "PC-3 [16]", "value": "Active"},
      {"measurement": "Activity", "setting": "PC-3 [17]", "value": "Active"},
      {"measurement": "Activity", "setting": "PC-3 [18]", "value": "inactive"},
      {"measurement": "Activity", "setting": "PC-3 [19]", "value": 97.6, "unit": "%"},
      {"measurement": "Activity", "setting": "PC-3 [20]", "value": 100, "unit": "%"},
      {"measurement": "Activity", "setting": "PC-3 [21]", "value": "Active"},
      {"measurement": "inhibition at 16 µg/mL", "setting": "PC-3 [22]", "value": 25, "unit": "%"},
      {"measurement": "Activity", "setting": "PC-3 [23]", "value": "inactive"},
      {"measurement": "Activity", "setting": "PC-3 [24]", "value": "inactive"},
      {"measurement": "Activity", "setting": "PC-3 [25]", "value": "Active"},
      {"measurement": "Activity", "setting": "PC-3 [26]", "value": "inactive"}
    ]}
  ]
}
